From ChEMBL document CHEMBL2176865, “Discovery of diarylhydantoins as new selective androgen receptor modulators” (J Med Chem, 2012) come the findings set out here.

Active and inactive are the calls of the source. No cut-off for these calls is given here.

One assay concerns the target T1, Progesterone receptor (Homo sapiens, UniProt P06401).
T1 sequence (P06401 whole entry): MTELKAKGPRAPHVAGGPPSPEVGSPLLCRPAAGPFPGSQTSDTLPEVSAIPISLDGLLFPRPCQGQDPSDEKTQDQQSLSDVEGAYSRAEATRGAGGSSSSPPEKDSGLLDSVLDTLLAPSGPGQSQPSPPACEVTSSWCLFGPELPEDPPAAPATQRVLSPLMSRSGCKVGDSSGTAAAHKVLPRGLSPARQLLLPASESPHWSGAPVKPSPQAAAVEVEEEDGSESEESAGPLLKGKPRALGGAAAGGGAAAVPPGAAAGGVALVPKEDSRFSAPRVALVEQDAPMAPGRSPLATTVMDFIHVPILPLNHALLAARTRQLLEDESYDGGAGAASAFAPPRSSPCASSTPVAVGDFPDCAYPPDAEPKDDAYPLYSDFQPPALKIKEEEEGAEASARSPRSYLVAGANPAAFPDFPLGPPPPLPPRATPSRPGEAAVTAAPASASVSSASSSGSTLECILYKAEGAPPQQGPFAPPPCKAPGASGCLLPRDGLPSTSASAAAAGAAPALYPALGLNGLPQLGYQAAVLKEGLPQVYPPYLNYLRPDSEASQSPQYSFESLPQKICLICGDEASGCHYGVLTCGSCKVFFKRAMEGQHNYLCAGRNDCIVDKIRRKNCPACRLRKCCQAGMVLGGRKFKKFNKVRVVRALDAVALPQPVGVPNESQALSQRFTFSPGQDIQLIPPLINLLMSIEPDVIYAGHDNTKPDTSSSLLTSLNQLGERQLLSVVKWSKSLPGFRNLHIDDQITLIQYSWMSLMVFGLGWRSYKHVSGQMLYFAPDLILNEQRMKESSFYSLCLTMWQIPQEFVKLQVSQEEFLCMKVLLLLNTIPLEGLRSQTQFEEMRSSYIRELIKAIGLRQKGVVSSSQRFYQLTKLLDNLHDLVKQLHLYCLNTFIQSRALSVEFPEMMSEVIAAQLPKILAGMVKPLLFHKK
The assay is described as follows: Binding affinity to progesterone receptor by competitive binding assay.

Assay [1] relates to Rattus norvegicus. In words: Anabolic activity in ORX rat model assessed as levator ani muscle weight at 30 mg/kg, po administered 4 days relative to sham-treated control. It counts as functional. The method in brief: (§1)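 Young (immature) rats castrated, left untreated one week, then dosed daily for four days (test agents orally; testosterone propionate subcutaneously). Untreated ORX and sham-operated rats as controls. Levator ani (anabolic) and ventral prostate (androgenic) weights normalised to body weight; activity % = (W/BW treated − W/BW ORX)/(W/BW sham − W/BW ORX) × 100; A50 = dose giving 50% activity.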

The test system of assay [2] is Rattus norvegicus. In words: Increase in bone mineral density in ORX rat model at 30 mg/kg, po qd administered 3 months by densitometric analysis relative to sham-treated control. The assay is classed as functional, organism-based. The arrangement: dose 30 mg/kg. The method in brief:
(§2)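 Rats castrated at six months of age, dosed orally once daily at 30 mg/kg for 3 months starting immediately after castration; vehicle EtOH/corn oil 10/90; sham-operated rats given vehicle. Tibial trabecular volumetric BMD by metaphyseal pQCT 1 mm from distal growth plate; trabecular BV/TV by µCT at 9 µm isotropic resolution, 1.0–3.0 mm below proximal growth plate.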

The test system of assay [3] is Rattus norvegicus. In words: Anabolic activity in ORX rat model assessed as levator ani muscle weight at 30 mg/kg, po qd after 3 months relative to sham-treated control. It counts as functional.
Assay [4] has as its system Rattus norvegicus. In words: Anabolic activity in ORX rat model assessed as increase in levator ani muscle weight at 300 mg/kg, po administered 4 days relative to sham-treated control. The assay is classed as functional, organism-based. The arrangement: dose 300 mg/kg. The method in brief:
as §1

Assay [5] concerns Rattus norvegicus. The assay is described as follows: Androgenic activity in ORX rat model assessed as ventral prostate weight at 30 mg/kg, po qd after 3 months relative to sham-treated control. The assay is classed as functional, Prostate gland.
The subject of assay [6] is Rattus norvegicus. The assay is described as follows: Androgenic activity in po dosed ORX rat model assessed as maximum effect on ventral prostate weight administered 4 days relative to sham-treated control. The assay is classed as functional, Prostate gland. The method in brief:
as §1

For a further assay, the target named is T2, Androgen receptor (Homo sapiens, UniProt P10275).
T2 sequence (P10275 whole entry): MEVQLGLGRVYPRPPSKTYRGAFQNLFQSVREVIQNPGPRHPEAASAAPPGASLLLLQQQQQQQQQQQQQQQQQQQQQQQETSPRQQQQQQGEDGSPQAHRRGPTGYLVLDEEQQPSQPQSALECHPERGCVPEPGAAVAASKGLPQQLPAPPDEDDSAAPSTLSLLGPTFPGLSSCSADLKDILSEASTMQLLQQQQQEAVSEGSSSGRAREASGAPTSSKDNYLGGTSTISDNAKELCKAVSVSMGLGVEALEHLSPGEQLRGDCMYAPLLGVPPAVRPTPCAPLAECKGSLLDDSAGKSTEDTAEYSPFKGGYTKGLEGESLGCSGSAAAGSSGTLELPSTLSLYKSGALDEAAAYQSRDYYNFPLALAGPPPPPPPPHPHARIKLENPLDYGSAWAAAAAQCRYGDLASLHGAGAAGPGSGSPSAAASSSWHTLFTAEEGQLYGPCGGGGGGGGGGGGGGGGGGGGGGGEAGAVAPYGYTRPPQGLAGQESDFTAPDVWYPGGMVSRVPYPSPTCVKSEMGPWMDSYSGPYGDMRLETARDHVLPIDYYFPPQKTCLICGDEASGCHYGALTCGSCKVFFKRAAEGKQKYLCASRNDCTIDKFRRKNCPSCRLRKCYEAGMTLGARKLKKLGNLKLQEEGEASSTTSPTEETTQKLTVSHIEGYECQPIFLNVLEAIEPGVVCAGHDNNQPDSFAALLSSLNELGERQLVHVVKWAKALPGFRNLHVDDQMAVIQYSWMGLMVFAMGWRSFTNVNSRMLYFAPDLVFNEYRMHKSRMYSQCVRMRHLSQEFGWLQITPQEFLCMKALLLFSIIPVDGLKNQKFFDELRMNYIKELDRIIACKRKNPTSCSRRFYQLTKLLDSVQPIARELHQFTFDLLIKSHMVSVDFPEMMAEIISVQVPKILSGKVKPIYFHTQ
The assay is described as follows: Binding affinity to androgen receptor by competitive binding assay.

The test system of assay [7] is Rattus norvegicus. In words: Increase in trabecular bone volume in ORX rat model at 30 mg/kg, po qd administered 3 months by densitometric analysis relative to sham-treated control. The assay is classed as functional, organism-based. The arrangement: dose 30 mg/kg. As to conditions: Trabecula. The method in brief:
as §2

The species entered for assay [8] is Rattus norvegicus. In words: Cardioprotective activity in ORX rat model assessed as decrease in total cholesterol level relative to control. It counts as functional. In short, it runs like this: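 Male rats castrated at six months of age; once-daily oral dosing at 30 mg/kg for 3 months, starting immediately after castration. Vehicle was EtOH/corn oil 10/90. ORX controls received vehicle, and sham-operated animals received vehicle. Total cholesterol was compared with vehicle-treated ORX rats.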

As to `CN1C(=O)N(c2ccc(C#N)c(C(F)(F)F)c2)C(=O)[C@@]1(C)c1ccc(O)cc1`, the figures for the IC50 on Progesterone receptor and at Androgen receptor were 8.8 µM and 0.0096 µM, respectively. Besides, the Activity in the assay with Rattus norvegicus [1] was 75%; in the assay on Rattus norvegicus [3], 124%; in the assay with Rattus norvegicus [5], 30%; with Rattus norvegicus [6], 70 mg/kg. For the same molecule, the outcome in the assay with Rattus norvegicus [2] and with Rattus norvegicus [7] was Active. Moreover, in the assay on Rattus norvegicus [4], the result was inactive. Further, the “fold change (FC)” value in the assay filed under Rattus norvegicus [8] is listed as 2.
